Data taken from ChEMBL document CHEMBL1141338, “Cytotoxic sesquiterpene lactones from Pseudoelephantopus spicatus” (J Nat Prod, 2007).
In brackets after ≈: the same amount, converted by molar mass.

Tests used:
HepG2 = test: Cytotoxicity against human HepG2 cells; format: functional, cell-based
Method in brief: (§1)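 Panel lines are HepG2 hepatocellular carcinoma, MDA-MB-231 breast carcinoma and A-549 lung carcinoma (human); cytotoxicity evaluated alongside Hep3B and MCF-7 in the same screen.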

MDA-MB-231 = test: Cytotoxicity against human MDA-MB-231 cell; format: functional, cell-based; method in brief: as §1
A549 = test: Cytotoxicity against human A549 cells; format: functional, cell-based; method in brief: as §1
[1] = Cytotoxicity against human Hep3B cells; format: functional, cell-based, Hep 3B2
Method in brief: (§2)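 Human Hep3B hepatocellular carcinoma and MCF-7 breast carcinoma lines; cytotoxicity reported as IC50 in µg/mL; doxorubicin included as positive control.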

MCF7 = test: Cytotoxicity against human MCF7 cells; format: functional, cell-based; method in brief: as §2

For COCC1=C2/C(=C\[C@@]3(C)CC[C@](O)(O3)[C@@](C)(O)C[C@@H]2OC(C)=O)OC1=O, which IC50 (HepG2) is on record?
Its IC50 is greater than 5 µg/mL.

What about the IC50 (MDA-MB-231) of the same compound?
Its IC50 is greater than 5 µg/mL.

What about the IC50 (A549) of the same compound?
The IC50 was greater than 5 µg/mL.

Which IC50 (HepG2) does the source give for COCC1=C2[C@@H](OC(C)=O)C[C@@](C)(OC(C)=O)[C@@]3(O)CC[C@@](C)(O)[C@H](OC(C)=O)[C@@]23OC1=O here?
The IC50 was greater than 5 µg/mL.

What about the IC50 (MDA-MB-231) of the same compound?
Its IC50 is greater than 5 µg/mL.

What about the IC50 (A549) of the same compound?
The IC50 was greater than 5 µg/mL.

Which IC50 [1] does the source give for COc1cccc2c1C(=O)c1c(O)c3c(c(O)c1C2=O)C[C@@](O)(C(=O)CO)C[C@@H]3O[C@H]1C[C@H](N)[C@H](O)[C@H](C)O1 [DOXORUBICIN] here?
Its IC50 is 0.06 µg/mL (≈ 0.11 µM).

Which IC50 (HepG2) does the source give for CC(=O)OCC1=C2/C(=C\[C@@]3(C)CC[C@](O)(O3)[C@@](C)(O)C[C@@H]2O)OC1=O [PITOCARPHIN D] here?
The IC50 was greater than 5 µg/mL.

And the IC50 (MDA-MB-231)?
The IC50 was greater than 5 µg/mL.

And the IC50 (A549)?
The IC50 was greater than 5 µg/mL.

Which IC50 (HepG2) does the source give for CC(=O)OCC1=C2[C@@H](OC(C)=O)C[C@@]3(C)O[C@]2(C[C@](C)(O)CCC3=O)OC1=O [SPICATOLIDE A] here?
The IC50 was greater than 5 µg/mL.

What about the IC50 (MDA-MB-231) of the same compound?
The IC50 was greater than 5 µg/mL.

What about the IC50 (A549) of the same compound?
The IC50 was greater than 5 µg/mL.

Which results are given for C/C=C(\C)C(=O)O[C@H]1C[C@](C)(O)[C@]2(O)CC[C@](C)(/C=C3/OC(=O)C(COC)=C31)O2 [SPICATOLIDE E]?
IC50 (HepG2): > 5 µg/mL; IC50 (MDA-MB-231): > 5 µg/mL; IC50 (A549): > 5 µg/mL

With COCC1=C2[C@@H](O)C[C@@]3(C)O[C@]2(C[C@](C)(O)CCC3=O)OC1=O [SPICATOLIDE F] as the compound, how does the IC50 (HepG2) read?
The IC50 was greater than 5 µg/mL.

And the IC50 [1]?
Its IC50 is 3.2 µg/mL (≈ 9.81 µM).

What about the IC50 (MCF7) of the same compound?
The IC50 was 2.4 µg/mL (≈ 7.35 µM).

And the IC50 (MDA-MB-231)?
Its IC50 is greater than 5 µg/mL.

What about the IC50 (A549) of the same compound?
The IC50 was greater than 5 µg/mL.

With COCC1=C2[C@@H](OC(C)=O)C[C@@]3(C)O[C@@]2(OC1=O)[C@H](O)[C@@]1(C)CC[C@]3(O)O1 [SPICATOLIDE G] as the compound, how does the IC50 (HepG2) read?
The IC50 was greater than 5 µg/mL.

And the IC50 [1]?
Its IC50 is 6.1 µg/mL (≈ 15.9 µM).

What about the IC50 (MCF7) of the same compound?
Its IC50 is 4.8 µg/mL (≈ 12.5 µM).

What about the IC50 (MDA-MB-231) of the same compound?
Its IC50 is greater than 5 µg/mL.

What about the IC50 (A549) of the same compound?
The IC50 was greater than 5 µg/mL.

For C=C1CC[C@@H]2[C@H](OC(=O)[C@H]2C)[C@H]2[C@H](C)OC(=O)C[C@@H]12 [SPICATOLIDE H], which IC50 (HepG2) is on record?
Its IC50 is greater than 5 µg/mL.

And the IC50 (MDA-MB-231)?
Its IC50 is greater than 5 µg/mL.

And the IC50 (A549)?
The IC50 was greater than 5 µg/mL.

Which IC50 (HepG2) does the source give for COCC1=C2/C(=C\[C@@]3(C)CC[C@](O)(O3)[C@@](C)(O)C[C@@H]2O)OC1=O [SPICATOLIDES D] here?
Its IC50 is greater than 5 µg/mL.

And the IC50 [1]?
Its IC50 is 4.8 µg/mL (≈ 14.7 µM).

And the IC50 (MCF7)?
The IC50 was 5.1 µg/mL (≈ 15.6 µM).

What about the IC50 (MDA-MB-231) of the same compound?
The IC50 was greater than 5 µg/mL.

And the IC50 (A549)?
Its IC50 is greater than 5 µg/mL.
